mABHD4 FP: inhibitors of mouse ABHD4. 370,000 compounds, 0.54% hits. inhibition, % at 8.92 µM. Q8VD66. purified mABHD4, FP-Rh probe fluorescence polarization. AID 720543;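 active = inhibition exceeding the mean over every tested compound plus 3 SD, cut at about 30% in these data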;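 note: 0% = plate median of compound wells and 100% = S159A mutant with DMSO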
Target sequence (Q8VD66 whole entry, looked up): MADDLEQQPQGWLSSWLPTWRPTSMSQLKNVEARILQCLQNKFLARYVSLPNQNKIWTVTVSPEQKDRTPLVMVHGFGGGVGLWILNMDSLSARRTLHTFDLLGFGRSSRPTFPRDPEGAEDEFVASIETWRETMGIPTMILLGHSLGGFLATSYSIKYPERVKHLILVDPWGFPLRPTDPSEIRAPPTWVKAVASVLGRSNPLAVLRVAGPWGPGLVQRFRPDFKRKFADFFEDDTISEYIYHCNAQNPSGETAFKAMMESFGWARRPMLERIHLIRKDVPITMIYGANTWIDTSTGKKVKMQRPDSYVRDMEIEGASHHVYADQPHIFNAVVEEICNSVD
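System: mouse ABHD4 enzyme, wild type / Medium: HEPES pH 7.0, NaCl, Pluronic buffer / Reagent: FP-Rh activity-based fluorescent probe / Control set: S159A mutant high control, sample median low control / Detection: fluorescence polarization with parallel and perpendicular emission, 525/598 nm / Schedule: 45 min + 60 min at 25 °C / Compound dosing: 8.92 µM, single dose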
PME-1 inh: PME-1 (human) inhibition; recombinant PME-1, FP-Rh probe fluorescence polarization; 320,000 compounds, 0.53% hits; inhibition, % at 5.9 µM; Q9Y570;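 active = inhibition above the campaign mean of all compounds plus 3 SD, cut at about 26% in these data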;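 note: competitive labeling of PME-1 active site by serine hydrolase directed probe; 0% = PME-1 with DMSO and 100% = wells lacking PME-1 enzyme; inhibitors block probe labeling so polarization falls and inhibition rises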
TCR CD3 inh: blocks the human TCR-CD3 interaction; TAMRA-labeled TCR probe fluorescence, biochemical; inhibition, % at 9.4 µM; 360,000 compounds, 0.37% hits; AID 651800; in the data active = inhibition above about 19%;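 note: recombinant mutant TCR 2C K166C tagged with TAMRA read by polarization; 0% = receptor in buffer alone and 100% = receptor with positive control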
SIAE inh: blocks human sialic acid acetylesterase. SIAE FP-Rh probe binding, fluorescence polarization. inhibition, % at 9.66 µM. 370,000 compounds, 0.69% hits;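 active = inhibition above a cutoff: mean of compounds within the control limits plus 3 SD of those, cut at about 17% in these data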;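 note: 0% = plate median of compound wells and 100% = probe without SIAE protein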
HTRA1 inh: HTRA1 (human) protease inhibition; recombinant HTRA1, FP-rhodamine activity-based probe, fluorescence polarization; AID 504803; 340,000 compounds, 0.5% hits; inhibition, % at 5.96 µM; Q92743; in the data active = inhibition above about 36%;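 note: 0% = enzyme with DMSO and 100% = wells lacking enzyme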
Fam108B counter: counter-screen for RBBP9 inhibitors: inhibitors of mouse Fam108B; inhibition, % at 9.51 µM; 300,000 compounds, 0.33% hits; AID 1947; recombinant Fam108B, FP-Rh probe fluorescence polarization;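 active = inhibition above the screen mean inhibition plus 3 SD, computed separately per campaign, cut at about 18% in these data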;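 note: inhibitors lower polarization as less probe binds the enzyme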
mABHD4 conf: confirmation of mouse ABHD4 inhibitors; purified mABHD4, FP-Rh probe fluorescence polarization; 1,800 compounds, 55% hits; shares compounds with mABHD4 FP; inhibition, % at 8.92 µM; AID 720658;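 active = mean inhibition across replicates above the hit cutoff set in the primary screen, cut at about 30% in these data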;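 note: 0% = wild-type ABHD4 with DMSO and 100% = catalytically dead S159A mutant with DMSO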
Numbers without * were called inactive; . = no result given. Compounds with a hit are over-represented: about 1.8% of the library has one in this group of screens.

SMILES | mABHD4 FP | PME-1 inh | TCR CD3 inh | SIAE inh | HTRA1 inh | Fam108B counter | mABHD4 conf
O=C1NN(c2ccc(Cl)c(Cl)c2)C(=O)/C1=C/c1ccc(-c2ccccc2C(=O)O)o1 | 31* | . | -4 | 4 | 2 | . | 65*
CN1CCN(C(c2ccc(F)cc2)c2ccc3cccnc3c2O)CC1 (configuration not stated) | . | . | . | . | 5 | . | .
Cc1cc(Cl)c(S(=O)(=O)Nc2ccc3c(c2)OCO3)cc1OCC(=O)NC1CCCCC1 | 30* | 5 | 0 | -2 | -14 | 2 | 3
NNc1nc2ccc(F)cc2s1 | 42* | 11 | 7 | 11 | 30 | 4 | 26
Cc1ccc(S(=O)(=O)NCC2CN(S(=O)(=O)c3ccc(C)cc3)c3ccccc3C(=O)N2c2ccc(F)cc2)cc1 (configuration not stated) | 5 | . | . | -13 | . | . | .
O=C(NCCc1ccccc1)OCc1cn(Cc2cccc(Cl)c2)nn1 | 0 | . | . | 0 | . | . | .
O=C(N/N=C/c1ccncc1)c1cc2ccccc2cc1O | 43* | . | -2 | 10 | 22 | . | 8
Cc1cc(N/N=C/c2cccc(F)c2)nc(NCc2ccccc2)n1 | 39* | -9 | 10 | -4 | -25 | -2 | 39*
Cc1ccc(C(=O)NNC2=Nc3cccc4cccc2c34)cc1 | 30* | -1 | -4 | -2 | 11 | 3 | 23
COCC(=O)N(C)[C@H]1C[C@H]2c3[nH]c4c(-c5ccc6c(c5)OCO6)cccc4c3CCN2C(=O)[C@H]1[C@H](C)O | 12 | . | . | 5 | . | . | .
O=[N+]([O-])c1ccc(NN=Cc2ccc(O)cc2O)nc1 | 30* | . | 1 | 8 | 20 | . | 30*
O=C(Oc1ccc(Cl)c2cccnc12)N1CCCCC1 | 3 | 0 | 7 | -2 | 1 | 2 | .
CCc1nc2c(OCc3ccccc3C(=O)OC)cccn2c1N(C)C(=O)Nc1ccccc1OC | 2 | . | -6 | 2 | . | . | .
F[B-](F)(F)COc1ccccc1 | 68* | . | -1 | 3 | -3 | . | 36*
CN(C)c1ccc(N=C/C=C2\N(C)c3ccccc3C2(C)C)cc1 | 32* | 2 | -1 | -4 | 19 | 1 | 8
O=C(O)c1cc([N+](=O)[O-])c(NCCC2=CCCCC2)c([N+](=O)[O-])c1 | 55* | -3 | 0 | 6 | -6 | 5 | 66*
O=C1OC(Nc2ncccn2)c2ccccc21 (configuration not stated) | -3 | -1 | 6 | -1 | 2 | 3 | .
O=C(O)c1cc(N/N=C/C=C/c2ccccc2[N+](=O)[O-])ccc1Cl | 30* | 1 | 1 | 4 | 10 | 3 | 36*
O=c1c(-c2ccco2)nc2ccccc2n1C(c1ccccc1)c1nc2ccccc2[nH]1 (configuration not stated) | -2 | . | 2 | -7 | . | . | .
O=C(N1CCC(Cc2ccccc2)CC1)n1ncc(C(O)(c2ccccc2)c2ccccc2)n1 | 77* | . | . | -3 | . | . | 69*
COCCNC(=O)C1(C)CCCN(C(=O)c2cccnc2SC)C1 (configuration not stated) | 2 | . | -2 | -4 | . | . | .
CC1CCN(c2ccc(C(=O)O)cc2NS(=O)(=O)c2ccc(C(C)(C)C)cc2)CC1 | 42* | . | . | 6 | . | . | 52*
O=C(NNc1nc2ccccc2s1)Nc1ccc(F)cc1 | 38* | 0 | 0 | 13 | 7 | -1 | 1
O=C(N/N=C/c1c[nH]c2ccccc12)c1cccc(O)c1 | -1 | 10 | -13 | 4 | 2 | 1 | .
COc1cc(NC(=O)C2CCCN(S(=O)(=O)c3cccs3)C2)cc(OC)c1 (configuration not stated) | 2 | . | . | -1 | . | . | .
SMILES | mABHD4 FP | PME-1 inh | TCR CD3 inh | SIAE inh | HTRA1 inh | Fam108B counter | mABHD4 conf
CCC1CCc2sc(C(=O)Nc3cc(S(=O)(=O)N4CCOCC4)ccc3OC)cc2C1 (configuration not stated) | -14 | . | . | -8 | . | . | .
COc1cccc(NC(=O)C2CCN(S(=O)(=O)c3ccc4[nH]c(=O)oc4c3)CC2)c1 | 42* | -1 | -2 | -7 | 2 | -4 | 43*
Cn1c(CNc2ccc(O)cc2)nc2ccccc21 | 58* | -2 | 10 | 8 | 5 | 1 | 0
O=C1[C@@H]2Cc3c([nH]c4ccccc34)C(c3ccc([N+](=O)[O-])cc3)N2C(=O)CN1C1CC1 (some centres not stated) | 4 | 5 | -5 | 1 | -9 | 0 | .
CC(C)(C)c1ccc(S(=O)(=O)N2CCC(c3cn4ccccc4n3)CC2)cc1 | 2 | . | . | -3 | . | . | .
COC(=O)C1CN(Cc2ccc(C)cc2)CCS(=O)(=O)N1Cc1cn(Cc2ccccc2)nn1 (configuration not stated) | 5 | . | . | 1 | . | . | .
CC(C)(C)N(Cc1cn(CC2CCCCC2)nn1)S(=O)(=O)c1ccccc1Br | 0 | . | . | 0 | . | . | .
CN(C)c1ccc2nc3ccc(=[N+](C)C)cc-3sc2c1 | 31* | 4 | 7 | 7 | 17 | -3 | 14
CCOC(=O)N1CCN(C(=O)C[C@H]2C[C@@]3(C(=O)OC)C(=C[C@H](C(C)C)O[C@@H]3C3CC3)N(Cc3cccc4ccccc34)C2=O)CC1 | -3 | . | . | 4 | . | . | .
CCN(C[C@H]1[C@@H](c2ccc(C3=CCCC3)cc2)[C@H](CO)N1c1nc(C)c(C)s1)S(=O)(=O)c1ccccc1[N+](=O)[O-] | 9 | . | . | 4 | . | . | .
Cc1cccc(Oc2ncnc(N)c2[N+](=O)[O-])c1C | 4 | -1 | 1 | 3 | 2 | 0 | .
COc1ccc2ccccc2c1/C=N/Nc1ccc(Cl)c(C(=O)O)c1 | 37* | 6 | 10 | 14 | 7 | 5 | 52*
O=C(COc1ccccc1Cl)NC(=S)Nc1ccccc1N1CCCC1 | 41* | 4 | 13 | 4 | -7 | -5 | -8
Cc1cccc(C)c1NC(=O)COC(=O)c1ccccc1Nc1ccccc1 | -4 | -3 | -3 | 4 | 0 | -3 | .
O=C(CSc1nnnn1-c1ccccc1)N1CCc2ccccc21 | 6 | 1 | -3 | -1 | -1 | -3 | .
CCOc1ccc(-n2ccc(=O)c(C(=O)Nc3ccc(S(=O)(=O)N4CCOCC4)cc3)n2)cc1 | 5 | -1 | 3 | -4 | 0 | 3 | .
O=C(O)/C=C/c1cccc(NC(=O)Nc2ccc([N+](=O)[O-])cc2)c1 | 30* | 0 | 0 | 0 | -9 | 0 | 22
Cc1ccc(NC(=O)CSc2nnc(NC3CC3)s2)cc1S(=O)(=O)N1CCOCC1 | -2 | . | 5 | -3 | 0 | . | .
O=C(NCCO)c1cc2ccccc2cc1O | 4 | -1 | 2 | 5 | 5 | -1 | .
Oc1ccccc1/C=N/Nc1nccnc1Cl | 21 | 2 | -4 | -2 | 0 | 0 | .
Cc1nc(NC(=O)COc2ccccc2)sc1C(=O)Nc1cccc(Cl)c1 | 43* | -2 | 7 | -7 | -20 | -3 | 33*
O=C1C=C(c2ccccc2)C(=O)N1Nc1ccccc1 | 31* | -5 | 2 | 1 | 0 | 0 | 24
